# Experimental data collected from several papers.
# Compare with care: the assays were run in different laboratories.
# Cell line: HeLa
# Observed: cell growth or viability
SMILES,assay,conditions,IC50
COc1ccc(C=NNC(=S)Nc2ccc(C#N)cc2)cc1,,72 h,31 µg/mL
COc1c2c(cc3c1OCO3)[C@]13C=C[C@H](OC)C[C@@H]1[N@](C2)C[C@H]3OC(=O)c1ccoc1,WST-1,48 h,> 10000 nM
N#Cc1ccc(NC(=S)NN=Cc2ccc(O)cc2)cc1,,72 h,91 µg/mL
N.N.[Cl][Pt][Cl],MTT,48 h,17000 nM
CC[C@@]1(OC(=O)Cc2c(C)n(C(=O)c3ccc(Cl)cc3)c3ccc(OC)cc23)C(=O)OCc2c1cc1n(c2=O)Cc2cc3cc4c(cc3nc2-1)OCO4,MTT,,306 nM
O=C(Cc1ccc2ccccc2c1)N[C@H](Cc1ccccc1)C(=O)N[C@@H](Cc1ccccc1)C(=O)N[C@@H](Cc1ccc(OP(=O)(O)O)cc1)C(=O)O,MTT,48 h,> 500000 nM
CC[C@H](C)[C@@H]([C@@H](CC(=O)N1CCC[C@H]1[C@H](OC)[C@@H](C)C(=O)N[C@H](C)[C@@H](O)c1ccccc1)OC)N(C)C(=O)[C@@H](NC(=O)[C@H](C(C)C)N(C)C(=O)OCc1ccc(NC(=O)[C@H](CCCNC(N)=O)NC(=O)[C@@H](NC(=O)CCCCCN2C(=O)CC(SCCC(=O)N[C@@H](Cc3cn(CCOCCNCCCCCCOc4cc(OCCCc5c(C)n[nH]c5C)cc(C(=O)O)c4)nn3)C(=O)NCCCCCC(=O)NCCCC[C@H](NC(=O)N[C@@H](CCC(=O)O)C(=O)O)C(=O)O)C2=O)C(C)C)cc1)C(C)C (stereo partly shown),MTT,,372 nM
COc1c2c(cc3c1OCO3)[C@]13C=C[C@H](OC)C[C@@H]1[N@](C2)C[C@H]3OC(=O)c1ccc2ccccc2c1,WST-1,48 h,> 10000 nM
CC(C)[C@]12O[C@H]1[C@@H]1O[C@]13[C@]1(O[C@H]1C[C@H]1C4=C(CC[C@@]13C)C(=O)OC4)[C@@H]2O,thymidine uptake,24 h,12 nM
CC[C@@]1(OC(=O)[C@@H](N)CCCCN)C(=O)OCc2c1cc1n(c2=O)Cc2cc3cc4c(cc3nc2-1)OCO4,MTT,,24 nM
C[C@]12C=CC(=O)C[C@@H]1CC[C@@H]1[C@@H]2C(=O)C[C@@]2(C)[C@H]1CC[C@]2(C)O,MTT,24 h,19200 nM
CC[C@@]1(OC(=O)[C@@H](N)C(C)C)C(=O)OCc2c1cc1n(c2=O)Cc2cc3cc4c(cc3nc2-1)OCO4,MTT,,114 nM
N#Cc1ccc(NC(=S)NN)cc1,,72 h,11 µg/mL
CC[C@@]1(OC(=O)[C@H](C)N)C(=O)OCc2c1cc1n(c2=O)Cc2cc3cc4c(cc3nc2-1)OCO4,MTT,,103 nM
CSc1ccc(NC(=S)NN)cc1,,72 h,18 µg/mL
CC[C@@]1(OC(=O)CN)C(=O)OCc2c1cc1n(c2=O)Cc2cc3cc4c(cc3nc2-1)OCO4,MTT,,42 nM
Nc1cc(I)c(I)cc1N,,72 h,15000 nM
CC[C@@]1(OC(=O)[C@@H](N)Cc2ccccc2)C(=O)OCc2c1cc1n(c2=O)Cc2cc3cc4c(cc3nc2-1)OCO4,MTT,,64 nM
COc1cc(C(=O)c2cc3c(-c4ccccc4)c(O)ccc3o2)cc(OC)c1OC,,,31000 nM
